Experimental data: ChEMBL document CHEMBL4393724, “Betulin-1,4-quinone hybrids: Synthesis, anticancer activity and molecular docking study with NQO1 enzyme” (Eur J Med Chem, 2019); call rule not given here

What was measured:
Format in all cases: functional, cell-based
COLO-829 = assay: Antiproliferative activity against human COLO829 cells assessed as reduction in cell viability incubated for 72 hrs by WST1 assay
A549 = assay: Antiproliferative activity against human A549 cells assessed as reduction in cell viability incubated for 72 hrs by WST1 assay
Method in brief: (§1)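 Cells held at 37 °C under 5% CO2 and seeded at 5 × 10^4 cells/well in DMEM with 10% FCS plus streptomycin and penicillin. Compounds were dissolved in DMSO and exposed for 72 h. WST-1 formazan was read at 450 nm. IC50 was derived from the mean ± SD of at least three independent experiments run in triplicate. Cisplatin served as reference.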

MDA-MB-231 = assay: Antiproliferative activity against human MDA-MB-231 cells assessed as reduction in cell viability incubated for 72 hrs by WST1 assay
SNB-19 = assay: Antiproliferative activity against human SNB19 cells assessed as reduction in cell viability incubated for 72 hrs by WST1 assay
MCF7 = assay: Antiproliferative activity against human MCF7 cells assessed as reduction in cell viability incubated for 72 hrs by WST1 assay; method in brief: as §1
T47D = assay: Antiproliferative activity against human T47D cells assessed as reduction in cell viability incubated for 72 hrs by WST1 assay
C32 = assay: Antiproliferative activity against human C32 cells assessed as reduction in cell viability incubated for 72 hrs by WST1 assay; method in brief: as §1
[1] = Homo sapiens, COLO-829, 72 h, read-out: IC50
[2] = Homo sapiens, A549, 72 h, read-out: IC50
[3] = Homo sapiens, MDA-MB-231, 72 h, read-out: IC50
[4] = Homo sapiens, T47D, 72 h, read-out: IC50
[5] = Homo sapiens, C32, 72 h, read-out: IC50
[6] = Homo sapiens, MCF7, 72 h, read-out: IC50
[7] = Homo sapiens, SNB-19, 72 h, read-out: IC50

| SMILES | IC50 (COLO-829; [1]) | IC50 (A549; [2]) | IC50 (MDA-MB-231; [3]) | IC50 (MCF7; mcf7) | IC50 (T47D; [4]) | IC50 (MDA-MB-231; mda-mb-231) | IC50 (T47D; t47d) | IC50 (COLO-829; colo-829) | IC50 (MCF7; [6]) | IC50 (SNB-19; snb-19) | IC50 (C32; [5]) | IC50 (A549; a549) | IC50 (C32; c32) | IC50 (SNB-19; [7]) |
| --- | --- | --- | --- | --- | --- | --- | --- | --- | --- | --- | --- | --- | --- | --- |
| C=C(C)[C@@H]1CC[C@]2(COC3=C(Cl)C(=O)c4ccc(C)nc4C3=O)CC[C@]3(C)[C@H](CC[C@@H]4[C@@]5(C)CC[C@H](O)C(C)(C)[C@@H]5CC[C@]43C)[C@@H]12 | 1.13 µM | 1.62 µM | 11 µM | Not Active | 90.4 µM | – | – | – | – | Not Active | 12.7 µM | – | – | – |
| Cc1ccc2c(n1)C(=O)C(Cl)=C(Cl)C2=O | 26.4 µM | – | – | Not Active | – | Not Active | Not Active | – | – | Not Active | – | Not Active | Not Active | – |
| C=C(C)[C@@H]1CC[C@]2(COC(C)=O)CC[C@]3(C)[C@H](CC[C@@H]4[C@@]5(C)CC[C@H](OC6=C(Cl)C(=O)c7cccnc7C6=O)C(C)(C)[C@@H]5CC[C@]43C)[C@@H]12 | – | 13.5 µM | – | Not Active | 86.8 µM | Not Active | – | Not Active | – | Not Active | – | – | Not Active | – |
| C=C(C)[C@@H]1CC[C@]2(CO)CC[C@]3(C)[C@H](CC[C@@H]4[C@@]5(C)CC[C@H](O)C(C)(C)[C@@H]5CC[C@]43C)[C@@H]12 [BETULIN] | – | 59.7 µM | 96.2 µM | – | 20.7 µM | – | – | Not Active | 43.9 µM | Not Active | – | – | Not Active | – |
| C=C(C)[C@@H]1CC[C@]2(COC3=C(Cl)C(=O)c4cccnc4C3=O)CC[C@]3(C)[C@H](CC[C@@H]4[C@@]5(C)CC[C@H](O)C(C)(C)[C@@H]5CC[C@]43C)[C@@H]12 | 95.5 µM | 8.58 µM | 80.4 µM | – | 13.2 µM | – | – | – | 94.8 µM | Not Active | – | – | Not Active | – |
| C=C(COC1=C(Cl)C(=O)c2cccnc2C1=O)[C@@H]1CC[C@]2(COC(C)=O)CC[C@]3(C)[C@H](CC[C@@H]4[C@@]5(C)CC[C@H](OC(C)=O)C(C)(C)[C@@H]5CC[C@]43C)[C@@H]12 | 0.13 µM | 3.3 µM | 60.4 µM | – | 12.8 µM | – | – | – | 11.6 µM | – | 22.9 µM | – | – | 62.5 µM |
| C=C(COC1=C(Cl)C(=O)c2ccc(C)nc2C1=O)[C@@H]1CC[C@]2(COC(C)=O)CC[C@]3(C)[C@H](CC[C@@H]4[C@@]5(C)CC[C@H](OC(C)=O)C(C)(C)[C@@H]5CC[C@]43C)[C@@H]12 | 0.12 µM | 0.84 µM | 0.11 µM | – | 10.3 µM | – | – | – | 0.94 µM | Not Active | 1.14 µM | – | – | – |
| C#CC(=O)OC[C@]12CC[C@@H](C(=C)C)[C@@H]1[C@H]1CC[C@@H]3[C@@]4(C)CC[C@H](OC5=C(Cl)C(=O)c6ccc(C)nc6C5=O)C(C)(C)[C@@H]4CC[C@@]3(C)[C@]1(C)CC2 | – | 18.4 µM | 36.9 µM | – | – | – | Not Active | Not Active | 18 µM | – | – | – | Not Active | 10.8 µM |
| O=C1C(Cl)=C(Cl)C(=O)c2ccccc21 [Dichlon] | 37.9 µM | – | – | Not Active | – | Not Active | Not Active | – | – | Not Active | – | Not Active | Not Active | – |

Now from value to molecule, other results behind:

| IC50 (COLO-829; [1]) | IC50 (A549; [2]) | IC50 (MDA-MB-231; [3]) | IC50 (MCF7; mcf7) | IC50 (T47D; [4]) | IC50 (MDA-MB-231; mda-mb-231) | IC50 (T47D; t47d) | IC50 (COLO-829; colo-829) | IC50 (MCF7; [6]) | SMILES | IC50 (SNB-19; snb-19) | IC50 (C32; [5]) | IC50 (A549; a549) | IC50 (C32; c32) | IC50 (SNB-19; [7]) |
| --- | --- | --- | --- | --- | --- | --- | --- | --- | --- | --- | --- | --- | --- | --- |
| – | 1.28 µM | 6.77 µM | – | 96.1 µM | – | – | Not Active | 36.6 µM | C#CC(=O)OC[C@]12CC[C@@H](C(=C)C)[C@@H]1[C@H]1CC[C@@H]3[C@@]4(C)CC[C@H](OC5=C(Cl)C(=O)c6ccccc6C5=O)C(C)(C)[C@@H]4CC[C@@]3(C)[C@]1(C)CC2 | Not Active | 1.04 µM | – | – | – |
| 1.08 µM | 1.15 µM | – | – | 12.6 µM | Not Active | – | – | 71.4 µM | C=C(C)[C@@H]1CC[C@]2(COC3=C(Cl)C(=O)c4ccccc4C3=O)CC[C@]3(C)[C@H](CC[C@@H]4[C@@]5(C)CC[C@H](OC(C)=O)C(C)(C)[C@@H]5CC[C@]43C)[C@@H]12 | – | 13.8 µM | – | – | 3.38 µM |
| – | 53.9 µM | 61.2 µM | Not Active | – | – | Not Active | Not Active | – | C=C(COC1=C(Cl)C(=O)c2ccccc2C1=O)[C@@H]1CC[C@]2(COC(C)=O)CC[C@]3(C)[C@H](CC[C@@H]4[C@@]5(C)CC[C@H](OC(C)=O)C(C)(C)[C@@H]5CC[C@]43C)[C@@H]12 | Not Active | 24.7 µM | – | – | – |
| – | 14.3 µM | – | – | – | Not Active | Not Active | Not Active | 96.8 µM | C=C(C)[C@@H]1CC[C@]2(COC3=C(Cl)C(=O)c4cccnc4C3=O)CC[C@]3(C)[C@H](CC[C@@H]4[C@@]5(C)CC[C@H](OC(C)=O)C(C)(C)[C@@H]5CC[C@]43C)[C@@H]12 | Not Active | – | – | Not Active | – |
| – | 10.6 µM | – | Not Active | 1.47 µM | Not Active | – | Not Active | – | C=C(C)[C@@H]1CC[C@]2(COC3=C(Cl)C(=O)c4ccccc4C3=O)CC[C@]3(C)[C@H](CC[C@@H]4[C@@]5(C)CC[C@H](O)C(C)(C)[C@@H]5CC[C@]43C)[C@@H]12 | – | – | – | Not Active | 9.49 µM |
| 93.8 µM | 0.64 µM | 5.88 µM | – | – | – | Not Active | – | 89.3 µM | C=C(C)[C@@H]1CC[C@]2(COC3=C(Cl)C(=O)c4ccc(C)nc4C3=O)CC[C@]3(C)[C@H](CC[C@@H]4[C@@]5(C)CC[C@H](OC(C)=O)C(C)(C)[C@@H]5CC[C@]43C)[C@@H]12 | Not Active | 1.33 µM | – | – | – |
